Reference: publication PMC11078769 (Heliyon, 2024)

Key:
[1] = system: L. monocytogenes ATCC 19115; test: Inhibition of biofilm formation, crystal violet; type: cell-based, Listeria monocytogenes; conditions: sodium lactate at 5 % (positive control); 37 °C, 24 h, crystal violet A570
Summary of the method: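 Test compound stock mixed with L. monocytogenes at 10^6 CFU/mL to final 2, 4 and 8 μg/mL, grown in microplate wells. Phosphate buffer (pH 7.0) served as negative control. Planktonic cells removed, wells washed twice with phosphate buffer, then stained 30 min with 0.1 % crystal violet and rinsed. Bound dye eluted with 95 % ethanol. Run in triplicate.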

MCF10A human cells = conditions: 0.27 to 27 μmol/L; cited from earlier work
L. monocytogenes = conditions: as reported; cited from earlier work
[2] = system: defibrinated erythrocytes; conditions: enterocin AS-48 at 5–20 μmol/L; cited from earlier work
CCDC18Co human cells = conditions: 0.27 to 27 μmol/L; cited from earlier work

Compound	inhibition rate of biofilm formation [1]	Cytotoxicity (MCF10A human cells)	MIC (L. monocytogenes)	percent hemolysis [2]	Cytotoxicity (CCDC18Co human cells)
CC(O)C(=O)[O-].[Na+] (centres unmarked) [sodium lactate]	54.36%				
enterocin AS-48		no cytotoxicity	0.1 µg/mL	3%–22.6	no cytotoxicity
